Experimental data: article PMC3157043 (Nuclear medicine and biology, 2011)
Blank lines part the entries; values can stand above or below the molecule they belong to.

Columns and labels:
A2A = conditions: cited from earlier work
adenosine A2A = adenosine A2A (Rattus norvegicus, UniProt P30543); experiment: In vitro autoradiography of rat brain slices; type: binding; conditions: 90 min incubation, 2.3 MBq tracer, phosphor imaging
A2A receptor [1] = molecular target: T1, A2A receptor (Rattus norvegicus, UniProt P30543); experiment: Ex vivo brain autoradiography / in vivo blocking; conditions: 30 min after i.v. injection of 12.9 MBq, 50 µm slices
T1 sequence (P30543 whole entry): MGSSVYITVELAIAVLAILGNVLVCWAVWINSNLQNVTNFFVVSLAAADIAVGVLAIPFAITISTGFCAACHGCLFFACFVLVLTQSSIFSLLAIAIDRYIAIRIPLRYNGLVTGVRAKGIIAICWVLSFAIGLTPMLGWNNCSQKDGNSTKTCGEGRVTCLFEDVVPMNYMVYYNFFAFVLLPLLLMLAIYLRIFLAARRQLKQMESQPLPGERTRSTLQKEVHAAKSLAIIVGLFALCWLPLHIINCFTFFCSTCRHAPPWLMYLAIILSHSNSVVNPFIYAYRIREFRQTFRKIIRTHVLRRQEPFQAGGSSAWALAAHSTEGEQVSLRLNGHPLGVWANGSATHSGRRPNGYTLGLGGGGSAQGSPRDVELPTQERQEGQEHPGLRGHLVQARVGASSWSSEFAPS

[2] = In vivo biodistribution in normal rats; parameters: species or system rat
Procedure, shortened: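 Non-lesioned male SD rats received ~11.1 MBq (300 µCi)/rat radiotracer i.v. in saline. They were killed by CO2 asphyxiation at 30 (n = 4), 60 (n = 4) or 120 min (n = 6). Brain, blood and other tissues were wet-weighed and gamma-counted, and uptake was expressed as %ID/g. Data are mean ± SEM, with means compared by 1-way ANOVA.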

A2A receptor [3] = molecular target: T1, A2A receptor; experiment: PET kinetic experiment in normal rats; type: in vivo
Procedure, shortened: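 Unlesioned male SD rats, age-matched to 13–14-week lesioned rats, were imaged on an Inveon microPET under isoflurane (2–3% v/v in O2). Each received […]/rat radiotracer i.v. in saline, followed by a 30 min list-mode emission scan. Caudate-putamen ROI mean pixel values were converted to counts/g/min (1 g/mL density) and divided by injected dose to give %ID/g, reported as mean ± SEM.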

A2A receptor [4] = molecular target: T1, A2A receptor; experiment: PET kinetic experiment in unilaterally 6-OHDA-lesioned rats; type: in vivo
[5] = In vitro metabolism in cryopreserved rat hepatocytes; type: in vitro ADME; conditions: rat hepatocyte incubation
[6] = normal rats; cited from earlier work

adenosine A2A, sequence (P30543 whole entry): as above

Compound: Nc1nc2c(cnn2CCCc2ccc(OCCF)cc2)c2nc(-c3ccco3)nn12 [MRS5425, 7-(3-(4-(2-fluoroethoxy)phenyl)propyl)-2-(furan-2-yl)-7H-pyrazolo[4,3-e][1,2,4]triazolo[1,5-c]pyrimidin-5-amine]
selectivity over A1 and A3 (A2A; A2A versus A1 and A3): 1000 fold
Ki (A2A; read-out: Ki for A2A): 12.4 nM

primary accumulation (tissues) ([2]; 30, 60, 120 min biodistribution): intestine and urine
uptake in striatum ([2]; 30 min after i.v. injection, n = 4, mean ± SEM): 0.25 ± 0.09 %ID/g
uptake in striatum ([2]; 60 min after i.v. injection, n = 4, mean ± SEM): 0.35 ± 0.10 %ID/g
uptake in striatum ([2]; 120 min after i.v. injection, n = 6, mean ± SEM): 0.13 ± 0.03 %ID/g
uptake in striatum compared to blood ([2]; at 30 and 60 min): ~ 2 fold
bone uptake in imaging studies (A2A receptor [3]; PET imaging in rats, marker of defluorination): not observed
plateau of striatal %ID/g held until (A2A receptor [3]; normal rats): 3.5 min
striatal uptake versus cortical and other regions (A2A receptor [3]; normal rats, PET images): significantly higher uptake
time of decline to 75% of peak %ID/g (A2A receptor [3]; normal rats, striatum TAC): about 6 min
time of maximum striatal ROI-derived %ID/g (A2A receptor [3]; normal rats, striatum TAC): 90 s
plateau maintained after maximum (A2A receptor [3]; normal rats, striatum TAC, additional time after 90 sec): 2 min
%ID/g values compared with [11C]-SCH442416 in monkeys (A2A receptor [3]; rat striatum versus 0.035 %ID/mL in monkeys): ~ 20 fold
plateau of striatal %ID/g held until (A2A receptor [4]; 6-OHDA rats): 4.5 min
plateau maintained after peak (A2A receptor [4]; 6-OHDA-lesioned rats, saline): about 3 min
time of peak baseline striatal %ID/g (A2A receptor [4]; 6-OHDA-lesioned rats, saline, both lesioned and intact sides): 90 s
%ID/g in lesioned side compared to intact side (A2A receptor [4]; saline baseline, after plateau to 30 min, p < 0.05): significantly higher
defluorination [5]: evidence for defluorination
metabolite observed ([5]; HPLC-MS, m/z +16, believed N-oxidation): a major fluorine-containing metabolite
Compound: Nc1nc2c(cnn2CCCc2ccc(OCC[18F])cc2)c2nc(-c3ccco3)nn12 [[^18F]-MRS5425, 7-(3-(4-(2-[^18F]fluoroethoxy)phenyl)propyl)-2-(furan-2-yl)-7H-pyrazolo[4,3-e][1,2,4]triazolo[1,5-c]pyrimidin-5-amine]
radioactivity binding on coronal brain slices (adenosine A2A): radioactivity binding (dark area in Fig 1 b) in the caudate-putamen (striatum) nucleus bilaterally
ex vivo radioactivity binding in brain slices (A2A receptor [1]): radioactivity binding in the striatal region bilaterally

Compound: [11CH3]Oc1ccc(CCCn2ncc3c2nc(N)n2nc(-c4ccco4)nc32)cc1 [[^11C]-SCH442416]
time of maximum radioactivity accumulation in striatum [6]: 5 min
time to reach 50% of peak striatal %ID/g [6]: ≤ 25 min
time to reach lowest striatal %ID/g [6]: ≤ 60 min
